Reference: ChEMBL document CHEMBL2021854, “2-Aminopyrimidine based 4-aminoquinoline anti-plasmodial agents. Synthesis, biological activity, structure-activity relationship and mode of action studies” (Eur J Med Chem, 2012)

Tested on: Plasmodium falciparum
Assay: Antiplasmodial activity chloroquine-sensitive Plasmodium falciparum 3D7 infected in human A+ erythrocytes assessed as inhibition of [3H]-hypoxanthine incorporation after 24 hrs by scintillation counting
Format: functional, organism-based
Conditions: not given
`Cc1nc(NCCCNc2ccnc3cc(Cl)ccc23)nc(-c2cccc([N+](=O)[O-])c2)c1C(=O)OC(C)C` gave an IC50 of 0.599 µM.

Tested on: Plasmodium falciparum
Assay: Antiplasmodial activity chloroquine-resistant Plasmodium falciparum K1 infected in human A+ erythrocytes assessed as inhibition of [3H]-hypoxanthine incorporation after 24 hrs by scintillation counting
Format: functional, organism-based
Conditions: not given
Compound `Cc1nc(NCCCNc2ccnc3cc(Cl)ccc23)nc(-c2cccc([N+](=O)[O-])c2)c1C(=O)OC(C)C` has an IC50 of 0.231 µM.

Tested on: Plasmodium falciparum
Assay: Resistant factor, ratio of IC50 for chloroquine-resistant Plasmodium falciparum K1 to IC50 for chloroquine-sensitive Plasmodium falciparum 3D7
Format: functional
Conditions: not given
Method in brief: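 Resistance factor computed as IC50 against K1 divided by IC50 against 3D7, both from the [3H]hypoxanthine incorporation assay.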
For `Cc1nc(NCCCNc2ccnc3cc(Cl)ccc23)nc(-c2cccc([N+](=O)[O-])c2)c1C(=O)OC(C)C`, the “Ratio IC50” value was 0.385.

Tested on: MDCK
Assay: Cytotoxicity against MDCK cells assessed as cell viability by colorimetric formazan-based MTS assay
Set-up: species or system Canis lupus familiaris
Conditions: dog, mdck
Method in brief: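 Cytotoxicity on MDCK cells; 50% cytotoxic concentration from cell viability measured by colorimetric formazan-based MTS assay.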
With `Cc1nc(NCCCNc2ccnc3cc(Cl)ccc23)nc(-c2cccc([N+](=O)[O-])c2)c1C(=O)OC(C)C` the CC50 was 0.5 µM.

Tested on: not listed separately
Assay: Cytotoxicity against MDCK cells assessed as minimum compound concentration required to causes microscopically detectable alteration of normal cell morphology
Format: cell-based, Canis lupus familiaris
Conditions: dog
Method in brief: (§1)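 Confluent, non-proliferating cell cultures were exposed to the compounds. The endpoint was the minimum concentration producing a microscopically detectable alteration of normal cell morphology.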
For `Cc1nc(NCCCNc2ccnc3cc(Cl)ccc23)nc(-c2cccc([N+](=O)[O-])c2)c1C(=O)OC(C)C`, the MCC was 800 nM.

Tested on: not listed separately
Assay: Selectivity index, ratio of CC50 for MDCK cells to IC50 for chloroquine-resistant Plasmodium falciparum K1
Format: functional
Conditions: not given
Method in brief: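 Selectivity index computed as MTS-based CC50 on MDCK cells divided by IC50 against P. falciparum K1.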
With `Cc1nc(NCCCNc2ccnc3cc(Cl)ccc23)nc(-c2cccc([N+](=O)[O-])c2)c1C(=O)OC(C)C` the “Ratio CC50/IC50” value was 2.1.

Tested on: not listed separately
Assay: Cytotoxicity against african green monkey Vero cells assessed as minimum compound concentration required to causes microscopically detectable alteration of normal cell morphology
Format: cell-based
Conditions: chlorocebus sabaeus
Method in brief: as §1
For `Cc1nc(NCCCNc2ccnc3cc(Cl)ccc23)nc(-c2cccc([N+](=O)[O-])c2)c1C(=O)OC(C)C`, the MCC was 100 µM.

Tested on: Human respirovirus 3
Assay: Antiviral activity against Parainfluenza-3 virus infected in african green monkey Vero cells assessed as inhibition of virus-induced cytopathogenicity after 4 days
Format: functional, organism-based
Conditions: Human respirovirus 3, Vero, 96 h
Method in brief: (§2)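 Confluent HEL, Vero or HeLa monolayers were inoculated with 100 CCID50 of virus in the presence of varying concentrations of compound. Cytopathicity was scored when it reached completion in untreated, virus-infected control cultures.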
For `Cc1nc(NCCCNc2ccnc3cc(Cl)ccc23)nc(-c2cccc([N+](=O)[O-])c2)c1C(=O)OC(C)C`, the EC50 was over 20 µM.

Tested on: Mammalian orthoreovirus 1
Assay: Antiviral activity against Reovirus-1 infected in african green monkey Vero cells assessed as inhibition of virus-induced cytopathogenicity after 4 days
Format: functional, organism-based
Conditions: Mammalian orthoreovirus 1, Vero, 96 h
Method in brief: as §2
For `Cc1nc(NCCCNc2ccnc3cc(Cl)ccc23)nc(-c2cccc([N+](=O)[O-])c2)c1C(=O)OC(C)C`, the EC50 was over 20 µM.

Tested on: Sindbis virus
Assay: Antiviral activity against Sindbis virus infected in african green monkey Vero cells assessed as inhibition of virus-induced cytopathogenicity after 4 days
Format: functional, organism-based
Conditions: 96 h
Method in brief: as §2
Work on `Cc1nc(NCCCNc2ccnc3cc(Cl)ccc23)nc(-c2cccc([N+](=O)[O-])c2)c1C(=O)OC(C)C` yielded an EC50 of over 20 µM.

Tested on: Coxsackievirus B4
Assay: Antiviral activity against Coxsackie virus B4 infected in african green monkey Vero cells assessed as inhibition of virus-induced cytopathogenicity after 4 days
Format: functional, organism-based
Conditions: Enterovirus B, 96 h
Method in brief: as §2
In the case of `Cc1nc(NCCCNc2ccnc3cc(Cl)ccc23)nc(-c2cccc([N+](=O)[O-])c2)c1C(=O)OC(C)C`, the EC50 is reported as over 20 µM.

Tested on: Punta Toro virus
Assay: Antiviral activity against Punta Toro virus infected in african green monkey Vero cells assessed as inhibition of virus-induced cytopathogenicity after 4 days
Format: functional, organism-based
Conditions: 96 h
Method in brief: as §2
In the case of `Cc1nc(NCCCNc2ccnc3cc(Cl)ccc23)nc(-c2cccc([N+](=O)[O-])c2)c1C(=O)OC(C)C`, the EC50 is reported as over 20 µM.

Tested on: Human alphaherpesvirus 1
Assay: Antiviral activity against HSV1 KOS infected in HEL cells assessed as inhibition of virus-induced cytopathogenicity after 4 days
Format: functional, organism-based
Conditions: Human alphaherpesvirus 1, KOS, 96 h
Method in brief: (§3)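 Confluent HEL or HeLa monolayers infected with 100 CCID50 of virus in the presence of varying compound concentrations.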
Work on `Cc1nc(NCCCNc2ccnc3cc(Cl)ccc23)nc(-c2cccc([N+](=O)[O-])c2)c1C(=O)OC(C)C` yielded an EC50 of over 4 µM.

Tested on: Human alphaherpesvirus 2
Assay: Antiviral activity against HSV2 G infected in HEL cells assessed as inhibition of virus-induced cytopathogenicity after 4 days
Format: functional, organism-based
Conditions: Human alphaherpesvirus 2, strain G, 96 h
Method in brief: as §2
Work on `Cc1nc(NCCCNc2ccnc3cc(Cl)ccc23)nc(-c2cccc([N+](=O)[O-])c2)c1C(=O)OC(C)C` yielded an EC50 of over 4 µM.

Tested on: Vesicular stomatitis virus
Assay: Antiviral activity against Vesicular stomatitis virus infected in HEL cells assessed as inhibition of virus-induced cytopathogenicity after 4 days
Format: functional, organism-based
Conditions: 96 h
Method in brief: as §3
In the case of `Cc1nc(NCCCNc2ccnc3cc(Cl)ccc23)nc(-c2cccc([N+](=O)[O-])c2)c1C(=O)OC(C)C`, the EC50 is reported as over 4 µM.

Tested on: Human alphaherpesvirus 1
Assay: Antiviral activity against thymidine kinase-deficient acyclovir-resistant HSV1 KOS infected in HEL cells assessed as inhibition of virus-induced cytopathogenicity after 4 days
Format: functional, organism-based
Conditions: Human alphaherpesvirus 1, KOS, 96 h
Method in brief: as §3
Work on `Cc1nc(NCCCNc2ccnc3cc(Cl)ccc23)nc(-c2cccc([N+](=O)[O-])c2)c1C(=O)OC(C)C` yielded an EC50 of over 4 µM.

Tested on: not listed separately
Assay: Cytotoxicity against human HEL cells assessed as minimum compound concentration required to causes microscopically detectable alteration of normal cell morphology
Format: cell-based
Conditions: not given
Method in brief: as §1
In the case of `Cc1nc(NCCCNc2ccnc3cc(Cl)ccc23)nc(-c2cccc([N+](=O)[O-])c2)c1C(=O)OC(C)C`, the MCC is reported as 20 µM.

Tested on: not listed separately
Assay: Cytotoxicity against human HeLa cells assessed as minimum compound concentration required to causes microscopically detectable alteration of normal cell morphology
Format: cell-based
Conditions: not given
Method in brief: as §1
Compound `Cc1nc(NCCCNc2ccnc3cc(Cl)ccc23)nc(-c2cccc([N+](=O)[O-])c2)c1C(=O)OC(C)C` has an MCC of 20 µM.

Tested on: Vesicular stomatitis virus
Assay: Antiviral activity against Vesicular stomatitis virus infected in HeLa cells assessed as inhibition of virus-induced cytopathogenicity after 4 days
Format: functional, organism-based
Conditions: 96 h
Method in brief: as §3
For `Cc1nc(NCCCNc2ccnc3cc(Cl)ccc23)nc(-c2cccc([N+](=O)[O-])c2)c1C(=O)OC(C)C`, the EC50 was over 4 µM.
